Sampled rows, rich in hits. Any-hit rate of the full collection: about 3.3%.
TDP2 inh: TDP2 (human) inhibition, absorbance primary screen; recombinant TDP2, T5PNP hydrolysis, p-nitrophenol absorbance 415 nm; inhibition, % at 12.8 µM; O95551; 370,000 tested, 0.34% active;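 active = inhibition above the mean of all tested compounds plus 3 SD, set per campaign, cut at about 25% in these data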;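 also: 0% = DMSO with enzyme and 100% = buffer with substrate but no TDP2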
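System: recombinant human TDP2 / Amount: 120 nM TDP2 per well / Also added: 5 mM T5PNP chromogenic substrate / Doses: 12.8 µM single point, 1% DMSO / Incubation: 2 h at 37 °C / Detection: p-Nitrophenol epi absorbance / Evaluation: % inhibition relative to enzyme-containing and enzyme-free wells / Repeats: singlicate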
MBD2 DNA inh: blocks human MBD2 binding to methylated DNA | TR-FRET, MBD2 binding to methylated oligonucleotide | 370,000 tested, 0.31% active | AID 686964 | inhibition, % at 4.4 µM; in the data active = inhibition above about 13%
LEDGF integ inh: blocks HIV-1 LEDGF/p75-dependent DNA integration; 370,000 tested, 0.64% active; inhibition, % at 3.7 µM; TR-FRET IN-LEDGF/p75 DNA integration, Eu/Cy5;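 active = inhibition above the screen-wide mean plus 3 SD, cut at about 13% in these data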;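 also: signal is the Cy5 over europium emission ratio at 671 and 618 nm; 0% = plate median of compound wells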
UHRF1 MBD2 ctr: blocks human UHRF1 binding to methylated DNA | UHRF1 binding to methylated oligo, TR-FRET | inhibition, % at 4.4 µM | 370,000 tested, 0.75% active; in the data active = inhibition above about 21%;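 also: UHRF1 SRA domain binding a hemimethylated CpG hairpin DNA probe; 0% = median of test compound wells and 100% = reference inhibitor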
PRMT1 inh: PRMT1 (human) inhibition, primary screen | Q99873 | recombinant PRMT1, activity-based probe fluorescence polarization | inhibition, % at 2.79 µM | 370,000 tested, 1.3% active | AID 652257;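 active = inhibition above about 21% made by adding two undisclosed values, limit read from the data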
Target sequence (Q99873 whole entry, looked up): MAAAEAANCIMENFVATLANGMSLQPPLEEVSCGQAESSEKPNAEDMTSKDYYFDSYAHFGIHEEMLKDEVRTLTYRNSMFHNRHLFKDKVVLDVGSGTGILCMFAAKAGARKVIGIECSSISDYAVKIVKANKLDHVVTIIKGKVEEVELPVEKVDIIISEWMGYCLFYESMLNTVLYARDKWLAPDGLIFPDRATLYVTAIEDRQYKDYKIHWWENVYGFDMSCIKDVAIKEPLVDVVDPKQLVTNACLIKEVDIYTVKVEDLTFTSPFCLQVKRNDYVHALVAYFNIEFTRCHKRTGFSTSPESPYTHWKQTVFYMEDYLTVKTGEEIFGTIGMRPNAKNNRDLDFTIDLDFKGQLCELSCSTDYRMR
SIAE primary: blocks human sialic acid acetylesterase; inhibition, % at 9.66 µM; 370,000 tested, 0.69% active; SIAE FP-Rh probe binding, fluorescence polarization; AID 1053197;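 active = inhibition above a cutoff: mean of compounds within the control limits plus 3 SD of those, cut at about 17% in these data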;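 also: 0% = plate median of compound wells and 100% = probe without SIAE protein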
* marks the source's active call; other numbers are inactive results.

Screening CO/N=C\C(=N\Nc1ccc(OC)cc1)C(=O)c1ccccc1 returned TDP2 inh -12.3, MBD2 DNA inh -5.6, LEDGF integ inh -0.4, UHRF1 MBD2 ctr 37.8*, PRMT1 inh 2.5 and SIAE primary -2.3.
CCN1CCCCC(NC(=O)c2ccccc2C)C1=O (stereo not given) was read as TDP2 inh -5.2, MBD2 DNA inh 0.7, LEDGF integ inh 5.6, UHRF1 MBD2 ctr -0.8, PRMT1 inh -2.8 and SIAE primary -1.0.
Cc1ccc(C(=O)OCC(=O)NCCNC(=O)COC(=O)c2ccc(C)s2)s1 was read as TDP2 inh 7.5, MBD2 DNA inh -0.6, LEDGF integ inh 1.1, UHRF1 MBD2 ctr 30.3*, PRMT1 inh -1.9 and SIAE primary 10.3.
`COc1cccc(C(=O)NCc2nnc(SCC(=O)Nc3nccs3)n2-c2ccccc2)c1` gave TDP2 inh -8.5, MBD2 DNA inh 2.5, LEDGF integ inh 0.9, UHRF1 MBD2 ctr 95.5*, PRMT1 inh 3.7 and SIAE primary -3.8.
For O=C(NCCc1nc2ccccc2n1CCOc1cc(F)ccc1F)C1CCCCC1 the results were TDP2 inh -9.3, MBD2 DNA inh 0.5, LEDGF integ inh 0.0, UHRF1 MBD2 ctr 4.7, PRMT1 inh -1.5 and SIAE primary -0.7.
For CCCc1nc2c3ccccc3ccn2c1Cc1cccc(Cl)c1 the results were TDP2 inh -2.4, MBD2 DNA inh 11.3, LEDGF integ inh -2.0, UHRF1 MBD2 ctr 24.4*, PRMT1 inh 3.2 and SIAE primary 3.8.
Screening CC(C)(C)OC(=O)N1CCC2CCN(S(=O)(=O)c3ccccc3)CC21 (stereo not given) returned TDP2 inh -9.3, MBD2 DNA inh 0.8, LEDGF integ inh -1.4, UHRF1 MBD2 ctr 2.3, PRMT1 inh 0.6 and SIAE primary 5.0.
Screening CN(C)S(=O)(=O)c1cccc(NC(=S)Nc2cccc3cnccc23)c1 returned TDP2 inh 28.1*, MBD2 DNA inh -3.2, LEDGF integ inh 7.2, UHRF1 MBD2 ctr 2.2, PRMT1 inh 16.2 and SIAE primary 5.7.
O=c1c2ccccc2nc2n1C(CSCc1ccc(Cl)cc1Cl)CS2 (stereo not given) was read as TDP2 inh 2.8, MBD2 DNA inh 8.1, LEDGF integ inh 1.7, UHRF1 MBD2 ctr 22.3*, PRMT1 inh 4.9 and SIAE primary -2.2.
Screening COc1ccc(-c2[nH]ncc2CN(C)CCN2CCOCC2)cc1F returned TDP2 inh -12.8, MBD2 DNA inh 10.8, LEDGF integ inh 2.3, UHRF1 MBD2 ctr 21.6*, PRMT1 inh 0.0 and SIAE primary 12.2.
`O=C(CCCCCN1C(=O)C2C3C=CC(C3)C2C1=O)N1CCN(c2ncccn2)CC1` (stereo not given) gave TDP2 inh 0.5, MBD2 DNA inh 8.4, LEDGF integ inh -4.3, UHRF1 MBD2 ctr -0.2, PRMT1 inh 3.7 and SIAE primary 6.5.
Screening COCCn1cnc2c(c1=O)c1nc3ccccc3nc1n2/N=C/c1cccc(OC)c1 returned TDP2 inh -4.5, MBD2 DNA inh 3.5, LEDGF integ inh -4.1, UHRF1 MBD2 ctr 24.4*, PRMT1 inh 2.5 and SIAE primary -7.5.
Screening COc1cccc(CNC(=O)CSc2nnc3c(n2)[nH]c2ccc(OC)cc23)c1 returned TDP2 inh -23.6, MBD2 DNA inh -6.6, LEDGF integ inh 2.4, UHRF1 MBD2 ctr 2.6, PRMT1 inh -0.3 and SIAE primary 6.0.
Screening O=C(Nc1ccc(Cl)cc1Cl)c1cccc(N2C(=O)C=CC2=O)c1 returned TDP2 inh -12.1, MBD2 DNA inh 1.8, LEDGF integ inh -2.9, UHRF1 MBD2 ctr 1.1, PRMT1 inh 88.1* and SIAE primary -26.1.
For CCCCNC(=O)C[C@H]1C[C@@]2(C(=O)OC)C(=C[C@H](C(C)(C)C)O[C@@H]2C)N(Cc2ccco2)C1=O the results were TDP2 inh 2.7, MBD2 DNA inh 3.6, LEDGF integ inh -3.9, UHRF1 MBD2 ctr 0.3, PRMT1 inh 5.3 and SIAE primary -1.7.
`CCOc1ccccc1NC(=O)C(NCCc1ccc(OC)cc1)c1ccccc1` (stereo not given) gave TDP2 inh 3.3, MBD2 DNA inh 2.1, LEDGF integ inh -5.3, UHRF1 MBD2 ctr 1.2, PRMT1 inh 21.2* and SIAE primary 4.5.
Screening Cc1cc(C(=O)COC(=O)C2=COCCO2)c(C)n1-c1ccc2c(c1)OCO2 returned TDP2 inh -10.6, MBD2 DNA inh 3.0, LEDGF integ inh 0.9, UHRF1 MBD2 ctr -2.5, PRMT1 inh -1.6 and SIAE primary 17.4*.
Screening COc1ccccc1C1NC=C([N+](=O)[O-])C=C1[N+](=O)[O-] (stereo not given) returned TDP2 inh 3.7, MBD2 DNA inh -3.3, LEDGF integ inh -0.3, UHRF1 MBD2 ctr -3.4, PRMT1 inh 24.3* and SIAE primary 3.2.
`CCOc1ccc(NC(=O)Nc2ccc3nsnc3c2)cc1` gave TDP2 inh 9.5, MBD2 DNA inh 3.2, LEDGF integ inh -0.9, UHRF1 MBD2 ctr 0.8, PRMT1 inh 3.8 and SIAE primary -3.8.
Screening COC(=O)[C@]12CCCCC=C1N(Cc1ccc(OC)cc1)C(=O)[C@@H]2CC(=O)NCC1CCCCC1 returned TDP2 inh -1.5, MBD2 DNA inh 0.7, LEDGF integ inh -1.0, UHRF1 MBD2 ctr 5.2, PRMT1 inh 2.7 and SIAE primary 0.7.
For CCc1nc2c(c(=O)c3ccccc3n2C)c(=O)n1C1CCCCCC1 the results were TDP2 inh -6.0, MBD2 DNA inh 1.2, LEDGF integ inh -2.0, UHRF1 MBD2 ctr 59.4*, PRMT1 inh 0.8 and SIAE primary 0.3.
Cc1ccc2[nH]c3c(c2c1)CN(C(=O)CN1CCN(C(=O)c2ccco2)CC1)CC3 was read as TDP2 inh -0.8, MBD2 DNA inh -2.6, LEDGF integ inh 3.1, UHRF1 MBD2 ctr -3.1, PRMT1 inh 21.2* and SIAE primary 3.1.
Cc1ccc2c(c1)-c1c(ssc1=S)C(C)(C)N2C(=O)c1ccco1 was read as TDP2 inh 4.5, MBD2 DNA inh -5.8, LEDGF integ inh -2.9, UHRF1 MBD2 ctr 1.9, PRMT1 inh 11.2 and SIAE primary 10.2.
Screening N#Cc1c(N)nc2c(c1-c1ccco1)CCCCC2 returned TDP2 inh -9.1, MBD2 DNA inh -5.5, LEDGF integ inh 5.6, UHRF1 MBD2 ctr -3.5, PRMT1 inh 7.3 and SIAE primary 2.6.
For C[C@H]1[C@@H](NC(=O)C2CCOC2)CC[C@@]23CCCN2C(=O)CCC[C@@H]13 (stereo not given in full) the results were TDP2 inh -6.9, MBD2 DNA inh -2.6, LEDGF integ inh -1.5, UHRF1 MBD2 ctr 0.2, PRMT1 inh -1.1 and SIAE primary 0.7.
For CCN(CC)c1ccc2cc(NC(=O)CCC(=O)O)c(=O)oc2c1 the results were TDP2 inh -10.4, MBD2 DNA inh 1.4, LEDGF integ inh 1.4, UHRF1 MBD2 ctr -1.7, PRMT1 inh 34.0* and SIAE primary 9.3.

Screening results as filed in PubChem.
